# Compound activity (PubChem)
# XBP1 UPR activ: activators of adaptive arm of unfolded protein response (XBP1). CHO-XBP1 luciferase reporter, IRE1-XBP1 UPR activation, luminescence; percent of tunicamycin response, DMSO as zero. activation, % at 20 µM. 330,000 tested, 0.33% active. AID 463104;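 active = versus positive control, 20 µM dose yields 30% or more activation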
#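 assay system = CHO-XBP1 luciferase reporter cells | amount = 1000 cells/well | buffer or medium = F12 plus 10% FBS | compound dosing = single point, 20 µM final compound, 1% DMSO | incubation = 16-18 h cell attachment at 37 °C, then 6 h compound exposure | detection = Steady-Glo luminescence read | controls = tunicamycin 10 µg/mL and vehicle-only wells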
# UBC13 inh: inhibitors of human UBC13 polyubiquitin chain formation; P61088; TR-FRET; inhibition, % at 20 µM; 330,000 tested, 0.47% active; AID 485273; in the data active = inhibition above about 45%, passing the limit was not always enough
# Apaf-1 inh: inhibitors of human Apaf-1 apoptosome | O14727 | reconstituted apoptosome caspase-3 activity, DEVD-Rh110 fluorescence | inhibition, % at 20 µM | 330,000 tested, 0.71% active; active = inhibition of at least 40% at 20 µM
#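 Material: reconstituted apoptosome with Apaf-1, cytochrome c, caspase-9, procaspase-3, dATP. Technique: Rh110 fluorescence intensity. Buffer or medium: pH 7.5 Hepes buffer with CHAPS, BSA, DTT. Times: 30 min plus 50 min, RT.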
# UPR CHOP act: apoptotic UPR (CHOP) activation. CHO-CHOP luciferase reporter, luminescence; percent of tunicamycin response over DMSO baseline. activation, % at 10 µM. 330,000 tested, 0.34% active. AID 449763;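 active = at 10 µM dose, activation of 40% or more, normalized to positive control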
#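 measured by = luciferase luminescence | assay system = CHO-CHOP cells, stable luciferase reporter of PERK-eIF2a-CHOP signalling | amount = 500 reporter cells seeded per well | timing = 6 h compound exposure at 37 °C after overnight seeding | controls = positive tunicamycin 10 µg/mL, negative DMSO alone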
# Mdm2 MdmX PPI: disrupts the human Mdm2-MdmX interaction; O15151+Q00987; SaOS-2 split-luciferase Mdm2/MdmX complementation, luminescence; inhibition, % at 8 µM; 330,000 tested, 3% active; AID 485346;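 active = inhibition of at least 50% at 8 µM in the primary screen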
# Target sequence (O15151 whole entry, looked up): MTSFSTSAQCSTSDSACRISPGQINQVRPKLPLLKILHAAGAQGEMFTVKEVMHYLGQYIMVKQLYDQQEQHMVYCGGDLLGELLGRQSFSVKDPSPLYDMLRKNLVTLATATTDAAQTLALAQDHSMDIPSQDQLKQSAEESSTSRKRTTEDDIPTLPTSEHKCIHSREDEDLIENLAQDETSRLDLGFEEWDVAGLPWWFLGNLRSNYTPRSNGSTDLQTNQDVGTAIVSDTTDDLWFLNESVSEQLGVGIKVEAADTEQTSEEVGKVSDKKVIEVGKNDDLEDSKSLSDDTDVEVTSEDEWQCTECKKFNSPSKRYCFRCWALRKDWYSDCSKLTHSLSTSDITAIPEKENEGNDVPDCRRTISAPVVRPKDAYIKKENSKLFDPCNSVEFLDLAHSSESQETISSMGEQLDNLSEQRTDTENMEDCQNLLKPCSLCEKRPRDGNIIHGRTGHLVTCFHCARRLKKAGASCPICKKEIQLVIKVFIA
# Target sequence (Q00987 whole entry, looked up): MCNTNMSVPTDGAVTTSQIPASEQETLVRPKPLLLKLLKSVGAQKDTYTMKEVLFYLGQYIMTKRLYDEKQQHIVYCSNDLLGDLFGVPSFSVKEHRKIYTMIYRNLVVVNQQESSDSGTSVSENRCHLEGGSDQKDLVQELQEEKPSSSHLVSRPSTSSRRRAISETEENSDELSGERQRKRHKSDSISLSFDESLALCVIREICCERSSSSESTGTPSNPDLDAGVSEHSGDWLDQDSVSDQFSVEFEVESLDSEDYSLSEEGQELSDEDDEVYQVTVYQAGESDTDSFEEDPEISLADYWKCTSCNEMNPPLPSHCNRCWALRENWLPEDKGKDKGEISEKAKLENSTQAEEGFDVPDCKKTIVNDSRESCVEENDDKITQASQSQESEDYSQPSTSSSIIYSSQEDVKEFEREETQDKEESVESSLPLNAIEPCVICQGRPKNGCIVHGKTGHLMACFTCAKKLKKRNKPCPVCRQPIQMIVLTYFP
# A number is an active result; – = inactive. A selection: hits, their analogues and other compounds. The true share with any hit is near 4.1%.
SMILES,XBP1 UPR activ,UBC13 inh,Apaf-1 inh,UPR CHOP act,Mdm2 MdmX PPI
CCN(CC(=O)Nc1c(C(=O)OC)[nH]c2ccc(Cl)cc12)c1ccc2c(c1)OCO2,–,–,–,–,–
O=c1[nH]c2cc3c(cc2cc1CN(Cc1ccco1)C(=S)NCCCN1CCOCC1)OCCO3,–,–,–,–,–
COc1ccc(Oc2nc(-c3ccccn3)ncc2OC)cc1,–,–,–,–,–
CN(C)C=NC(=O)c1cc(C(=O)c2ccc(Cl)cc2Cl)c[nH]1,–,–,–,–,–
Clc1ccc(-c2nnc3sc(Cc4cccs4)nn23)cc1,–,–,58.5,–,–
CC(CNC(=O)c1ccc(OC2CCN(Cc3ccccn3)CC2)cc1)c1ccccc1 (stereo unspecified),–,–,–,–,–
CCn1c(O)c(N=NC(=O)c2cccnc2)c2cc(Br)ccc21,–,–,–,–,–
Cc1ccc2c(c1)/C(=N/OS(=O)(=O)c1ccccc1)CCS2,–,–,–,–,–
O=C(CNS(=O)(=O)c1ccc(Br)s1)NCCc1ccc(Cl)cc1,–,–,–,–,–
C#CCOCCOCCOCCNc1nc(N2CCN(C(=O)[C@H]([C@@H](C)CC)n3cc(CCCCN)nn3)CC2)nc(N2CCN(C(=O)[C@H](CCCCN)n3cc(CCC(=O)O)nn3)CC2)n1,–,–,–,–,–
Cn1cccc1C(=O)C(=O)Nc1ccccc1,–,–,–,–,–
CC1(C)Cc2c(c(N3CCOCC3)nc3sc4c(N5CCOCC5)nnnc4c23)CS1,58.5,–,–,–,–
COc1ccc(NC(=O)CCCCCN2C(=O)c3cccc([N+](=O)[O-])c3C2=O)c(OC)c1,–,–,40.9,–,–
CCCCn1c(NC(=O)c2ccc(F)cc2)c(C#N)c2nc3ccccc3nc21,96.1,–,94.8,–,–
COc1ccc(C2=Nn3c(nnc3-c3ccccc3)SC2)cc1OC,–,–,–,–,–
O=C(CSc1nnc(SCc2ccc(Cl)cc2)s1)N/N=C/c1ccc(Cl)cc1Cl,70.1,–,–,–,–
NS(=O)(=O)c1ccc(CCNC(=O)C2CC(=O)N(Cc3ccccc3Cl)C2)cc1 (stereo unspecified),–,–,–,–,–
Cc1cccc(OC(=O)Cn2c(C(F)(F)F)nc3ccccc32)c1,–,–,–,–,–
CCN(CC(=O)NCc1cccs1)C(=O)C1CC(=O)N(c2ccc(OC)cc2OC)C1 (stereo unspecified),–,–,51.4,–,–
O=C(COc1ccccc1)NNC(=O)c1ccc(Cl)cc1,–,–,–,–,–
CS(=O)(=O)N(CC(=O)N1CCN(Cc2ccccc2)CC1)c1cccc([N+](=O)[O-])c1,–,–,–,–,–
Cc1c(Cl)c(=O)n2c(=O)c(Cl)c(C)n12,–,–,–,–,–
NC(=S)NNc1cccc2cccnc12,–,–,76.3,–,–
NC1=C(Br)C(=O)c2ccccc2C1=O,–,–,70.9,–,–
COC(=O)c1c(C(=O)OC)c2cccc3cc(-c4ccccc4)c4ccc1c4n32,–,–,65.3,–,–
SMILES,XBP1 UPR activ,UBC13 inh,Apaf-1 inh,UPR CHOP act,Mdm2 MdmX PPI
CCCCCCCc1ccc(C2NC(=S)NC3=C2C(=O)c2ccccc23)cc1 (stereo unspecified),–,–,44.1,–,–
CCC(C)N(C(=O)COC(=O)c1cc([N+](=O)[O-])ccc1N1CCOCC1)C1CCS(=O)(=O)C1 (stereo unspecified),–,–,78.1,–,–
Cc1ccc(OCC(=O)N2CCN(C(=O)Cc3ccccc3)CC2)cc1,–,–,–,–,–
O=C(c1ccc(N2CCNCC2)cc1)c1cccnc1,–,–,–,–,–
Nc1nc2ccccc2n1/N=C/c1cccnc1,–,–,–,–,–
COc1cc(C(=O)OCC(=O)NC2CCCCC2)cc(OC)c1OC,–,–,–,–,–
COC(=O)c1cccc(-c2ccc(C(c3c(C)[nH][nH]c3=O)c3c(C)[nH][nH]c3=O)o2)c1,–,–,80.6,–,–
Oc1c(C=Nc2cccc3cccnc23)sc2ccccc12,38.9,–,–,58.6,–
CCc1cccc(OCC2Cn3c(nc4c3c(=O)n(C)c(=O)n4C)O2)c1 (stereo unspecified),–,–,–,–,–
O=C1NCCCC2c3cc(O)c4ccccc4c3OC12N1CCCCC1 (stereo unspecified),–,–,93.0,–,–
Cc1cc(C)cc(NC(=O)c2ccc(CNc3c(N4CCCC4)c(=O)c3=O)cc2)c1,–,–,–,–,–
NS(=O)(=O)c1ccc(N=Nc2c[nH]c(=O)c(O)c2)cc1,–,–,73.5,–,–
O=C(CN1C(=O)NC2(CCCCCC2)C1=O)NCc1ccccc1,–,–,–,–,–
CCOC(=O)c1c(C)[nH]c(C)c1S(=O)(=O)NCCCN1CCOCC1,–,–,–,–,–
Cc1[nH]n(-c2ccccc2)c(=O)c1C(C[N+](=O)[O-])c1ccc(Cl)cc1 (stereo unspecified),–,–,88.2,–,–
O=C1OC(Nc2cc(Br)cc3cccnc23)c2ccccc21 (stereo unspecified),–,–,96.8,–,–
CC(C)NC1=C(Cl)C(=O)c2ccccc2C1=O,–,–,63.2,–,–
COc1cc(C2Nc3cccc4cccc(c34)N2)cc(OC)c1OC(C)=O,–,–,40.6,–,–
COc1ccc(C(=O)NC(=S)Nc2nc(-c3ccc(OC)c(Br)c3)cs2)cc1Br,–,–,–,–,–
CC(=O)N1CCc2cc(S(=O)(=O)NC(CC(C)C)C(=O)Nc3ccc4c(c3)OCCO4)ccc21 (stereo unspecified),–,–,–,–,–
COc1cc([N+](=O)[O-])ccc1NC(=O)CN1CCc2cc(OC)c(OC)cc2C1,–,–,44.1,–,–
Cc1ccc(S(=O)(=O)N2CCN(c3ccc([N+](=O)[O-])c4cccnc34)CC2)cc1,–,–,46.6,–,–
CCOc1ccc(C(=O)NCC(=O)NCC(c2ccco2)N2CCCCC2)cc1 (stereo unspecified),–,–,–,–,–
CCOC(=O)N1CCC(NC(=O)c2ccc3c(c2)sc2nc(-c4ccc(OC)cc4)cn23)CC1,–,–,43.7,–,–
Cc1cccc(COc2ccc(/C=N/NC(=O)c3nnn(-c4nonc4N)c3COc3ccc(F)cc3)cc2)c1,37.3,–,–,–,–
CSc1cccc(NC(=O)C2CCCN(S(=O)(=O)c3cccs3)C2)c1 (stereo unspecified),–,–,–,–,–
O=C(c1ccc(S(=O)(=O)N2CCCCCC2)cc1)N1CCC(CN2C(=O)c3cccc4cccc(c34)C2=O)CC1,–,45.9,–,–,–
CC1=C(/C=C/C(=O)O)C(C)(C)CCC1,–,–,–,–,–
O=C1C2=C(c3ccccc31)[N+](=O)C1CCCCC1N2[O-] (stereo unspecified),–,–,54.5,–,–
Cc1ccc2oc(=O)c3cc(C(=O)NCCN4CCN(C)CC4)sc3c2c1,–,–,–,–,–
